Data from article PMC4803553 (Endocrinology and Metabolism, 2016).
Read-outs that look alike come from different tables or passages of the source.

Experiments:
[1] = test system: hemoglobin A1c (HbA1c); assay type: in vivo, human; settings: mean±SD; for After treatment HbA1c: after 3 months of treatment, kidney transplant patients with diabetes; for Difference of HbA1c (ΔHbA1c): change from baseline to 3 months of treatment
Procedure, shortened: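 Renal allograft recipients with diabetes, all on cyclosporine-based triple maintenance therapy, started a DPP-4 inhibitor after transplant, at full or renally adjusted reduced dose (50 mg once daily). HbA1c was measured by immunoturbidimetry on an automated analyser and reported as NGSP %. Values at baseline and after 3 months of treatment were compared by paired t test; mean±SD.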

[2] = Renal function; assay type: in vivo, human; settings: follow-up after DPP-4 inhibitor treatment, mean±SD; for Follow-up eGFR: MDRD equation
Procedure, shortened: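 Fasting early-morning antecubital venous blood was taken from renal allograft recipients receiving a DPP-4 inhibitor. Creatinine was measured by the Jaffe method. eGFR was calculated with the Modification of Diet in Renal Disease study equation. Values are reported as mean±SD and were compared across inhibitor groups by one-way ANOVA with Scheffe post hoc tests.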

[3] = cited from earlier work

Row | Follow-up eGFR [2] [mL/min/1.73 m^2] | Follow-up creatinine [2] [mg/dL] | SMILES | After treatment HbA1c [1] [%] | Difference of HbA1c (ΔHbA1c) [1] [%] | Eliminated in an unchanged form via the feces [3] [%] | Renal excretion, share of elimination [3] [%] | Difference of HbA1c (ΔHbA1c) ([1]; listed as sitagliptin) | Eliminated in an unchanged form in the urine [3] [%] | Difference of HbA1c (ΔHbA1c) ([1]; listed as vildagliptin)
1 | 62.82±18.74 | 1.25 ± 0.42 | CC#CCn1c(N2CCC[C@@H](N)C2)nc2c1c(=O)n(Cc1nc(C)c3ccccc3n1)c(=O)n2C [Linagliptin, linagliptin] | 6.79±0.63 | -1.40±1.34 | 84.7 | 5.4 |  |  | 
2 | 61.03±16.50 | 1.22 ± 0.82 | N[C@@H](CC(=O)N1CCn2c(nnc2C(F)(F)F)C1)Cc1cc(F)c(F)cc1F [Sitagliptin, sitagliptin] | 7.18±1.21 | -0.53±0.95 |  |  | –0.53%±0.95% | 79 | 
3 | 58.21±17.76 | 1.41 ± 0.95 | N#C[C@@H]1CCCN1C(=O)CNC12CC3CC(CC(O)(C3)C1)C2 [Vildagliptin, vildagliptin] | 7.08±1.81 | -0.38±1.03 |  |  |  |  | –0.38%±1.03%
